How the values were obtained:
[1] = biological target: T1, Muscarinic acetylcholine receptor M5 (Homo sapiens, UniProt P08912); assay: Positive allosteric modulator activity at human muscarinic acetylcholine receptor subtype 5 expressed in CHO cells by calcium mobilization assay; assay type: functional, cell-based
T1 sequence (P08912 whole entry): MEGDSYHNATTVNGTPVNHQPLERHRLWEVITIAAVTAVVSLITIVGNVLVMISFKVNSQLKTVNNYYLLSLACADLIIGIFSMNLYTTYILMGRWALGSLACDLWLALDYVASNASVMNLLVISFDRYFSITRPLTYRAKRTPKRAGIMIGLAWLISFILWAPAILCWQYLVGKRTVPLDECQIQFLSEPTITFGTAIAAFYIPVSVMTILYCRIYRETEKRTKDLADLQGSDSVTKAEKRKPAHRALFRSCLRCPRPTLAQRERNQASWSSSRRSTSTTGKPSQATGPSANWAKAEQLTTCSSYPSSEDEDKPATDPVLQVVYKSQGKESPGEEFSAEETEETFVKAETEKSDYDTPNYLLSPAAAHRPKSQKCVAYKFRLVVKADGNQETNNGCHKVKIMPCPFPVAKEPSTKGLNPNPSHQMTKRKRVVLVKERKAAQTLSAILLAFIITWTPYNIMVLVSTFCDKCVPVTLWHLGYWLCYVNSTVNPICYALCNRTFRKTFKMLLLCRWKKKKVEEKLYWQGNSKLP

[2] = biological target: T2, Muscarinic acetylcholine receptor M5 (Homo sapiens) (UniProt P08912); assay: Positive allosteric modulator activity at human muscarinic acetylcholine receptor subtype 5 expressed in CHO cells by calcium mobilization assay relative to acetylcholine; assay type: functional, cell-based
T2 sequence (whole entry): T1 sequence (P08912 whole entry)

[3] = biological target: T2, Muscarinic acetylcholine receptor M5 (Homo sapiens); assay: Positive allosteric modulator activity at human muscarinic acetylcholine receptor subtype 5 expressed in CHO cells assessed as fold shift in acetylcholine-induced response at 10 uM by calcium mobilization assay; assay type: functional, cell-based
Outline: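 In hM5 CHO cells by calcium mobilization, PAM at a fixed 10 μM or vehicle is added before an ACh concentration-response curve. Fold shift is the ratio of ACh potency without PAM to potency with PAM.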

[4] = Intrinsic clearance in rat liver microsomes; assay type: ADME; conditions: read-out: CLH
Outline: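 Microsomal intrinsic clearance, used in the well-stirred model of organ clearance, not corrected for plasma fraction unbound, to predict hepatic clearance.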

[5] = biological target: T2, Muscarinic acetylcholine receptor M5 (Homo sapiens); assay: Displacement of [3H]NMS from human muscarinic acetylcholine receptor subtype 5 expressed in CHO cell membranes assessed as radioligand binding level by scintillation counting method

SMILES | EC50 ([1]; read-out: EC50) [nM] | %max [2] [%] | other results
CCN(C(=O)C1CCN(S(=O)(=O)c2ccc(OC)cc2)CC1)[C@H](C)c1ccccc1 | 970 | 90 | fold change (FC) [3]: 7
CCN(C(=O)C1CCN(S(=O)(=O)c2ccc(OC)cc2)CC1)[C@@H](C)c1ccccc1 | – | – | EC50 ([1]; cho): Not Active
CCN(Cc1cccc(Cl)c1)C(=O)C1CCN(S(=O)(=O)c2ccc3cn[nH]c3c2)CC1 | 1600 | 77 | –
O=C(C1CCN(S(=O)(=O)c2ccc3[nH]ncc3c2)CC1)N(Cc1ccccc1C(F)(F)F)CC1CCC1 | 130 | 103 | CLint scaled [4]: > 500 mL/min/kg
CCN(Cc1ccccc1Cl)C(=O)C1CCN(S(=O)(=O)c2ccc3cn[nH]c3c2)CC1 | 640 | 93 | –
O=C(C1CCN(S(=O)(=O)c2ccc3[nH]ncc3c2)CC1)N(Cc1ccccc1C(F)(F)F)C1CCC1 | 1800 | 84 | –
CCN(Cc1ccccc1)C(=O)C1CCN(S(=O)(=O)c2ccc(C(F)(F)F)nc2)CC1 | > 10000 | – | –
CCN(Cc1ccccc1F)C(=O)C1CCN(S(=O)(=O)c2ccc3cn[nH]c3c2)CC1 | 2100 | 84 | –
CCN(Cc1ccccc1Cl)C(=O)C1CCN(S(=O)(=O)c2ccc3[nH]ncc3c2)CC1 | 350 | 78 | –
CCN(Cc1ccccc1)C(=O)C1CCN(S(=O)(=O)c2ccccc2OC)CC1 | > 10000 | – | –
CCN(Cc1ccccc1)C(=O)C1CCN(S(=O)(=O)c2ccc3cn[nH]c3c2)CC1 | 1700 | 86 | fold change (FC) [3]: 4.8
CCN(Cc1cccc(OC)c1)C(=O)C1CCN(S(=O)(=O)c2ccc3cn[nH]c3c2)CC1 | 2600 | 85 | –
CCN(C(=O)C1CCN(S(=O)(=O)c2ccc3occc3c2)CC1)[C@H](C)c1ccccc1 | 930 | 80 | –
CCN(Cc1ccccc1)C(=O)C1CCN(S(=O)(=O)c2ccc3nsnc3c2)CC1 | 3000 | 81 | –
CCN(Cc1ccccc1)C(=O)C1CCN(S(=O)(=O)c2ccc3[nH]ncc3c2)CC1 | 1600 | 86 | fold change (FC) [3]: 5.4
O=C(C1CCN(S(=O)(=O)c2ccc3[nH]ncc3c2)CC1)N(CCF)Cc1ccccc1C(F)(F)F | 1300 | 95 | –
CCN(Cc1ccccc1)C(=O)C1CCN(S(=O)(=O)c2ccc(OC)cc2)CC1 | 3300 | 84 | –
CC(C)N(Cc1ccccc1C(F)(F)F)C(=O)C1CCN(S(=O)(=O)c2ccc3[nH]ncc3c2)CC1 | > 10000 | 54 | –
CCCN(Cc1ccccc1C(F)(F)F)C(=O)C1CCN(S(=O)(=O)c2ccc3[nH]ncc3c2)CC1 | 160 | 94 | –
C=CCN(Cc1ccccc1C(F)(F)F)C(=O)C1CCN(S(=O)(=O)c2ccc3[nH]ncc3c2)CC1 | 1800 | 79 | –
CCN(C(=O)C1CCN(S(=O)(=O)c2ccc3cn[nH]c3c2)CC1)[C@H](C)c1ccccc1 | 760 | 87 | –
CCN(Cc1ccccc1OC)C(=O)C1CCN(S(=O)(=O)c2ccc3cn[nH]c3c2)CC1 | 750 | 92 | –
O=C(C1CCN(S(=O)(=O)c2ccc3[nH]ncc3c2)CC1)N(Cc1ccccc1C(F)(F)F)C1CC1 | – | – | EC50 ([1]; cho): Not Active
CCN(Cc1ccccc1)C(=O)C1CCN(S(=O)(=O)c2ccc3occc3c2)CC1 | 2400 | 80 | –
CCN(Cc1ccccc1)C(=O)C1CCN(S(=O)(=O)c2ccc(C)s2)CC1 | > 10000 | 64 | –
CCN(Cc1ccccc1)C(=O)C1CCN(S(=O)(=O)c2ccc3c(c2)OCO3)CC1 | 7400 | 93 | –
CCN(Cc1ccccc1)C(=O)C1CCN(S(=O)(=O)c2c[nH]cn2)CC1 | > 10000 | – | –

SMILES | EC50 ([1]; read-out: EC50) [nM] | %max [2] [%] | other results
CCN(Cc1ccccc1)C(=O)C1CCN(S(=O)(=O)c2ccccc2)CC1 | 6200 | 69 | –
CCN(Cc1ccccc1)C(=O)C1CCN(S(=O)(=O)c2cccc(OC)c2)CC1 | 3100 | 77 | –
CCN(Cc1ccccc1C)C(=O)C1CCN(S(=O)(=O)c2ccc3cn[nH]c3c2)CC1 | 870 | 103 | –
CCN(Cc1ccccc1)C(=O)C1CCN(S(=O)(=O)c2c(C)noc2C)CC1 | > 10000 | – | –
CN1[C@@H]2CC[C@H]1C[C@@H](OC(=O)C(CO)c1ccccc1)C2 (stereo partly specified) | – | – | %max [5]: 1.8%
CCN(Cc1ccccc1)C(=O)C1CCN(S(=O)(=O)c2cccnc2)CC1 | > 10000 | – | –
CCN(Cc1ccccc1)C(=O)C1CCN(S(=O)(=O)c2cccc3c2OCCO3)CC1 | > 10000 | 53 | –
CCN(Cc1ccccc1)C(=O)C1CCN(S(=O)(=O)c2ccc3cccnc3c2)CC1 | > 10000 | 66 | –
CCC(C)N(Cc1ccccc1C(F)(F)F)C(=O)C1CCN(S(=O)(=O)c2ccc3[nH]ncc3c2)CC1 (stereo unspecified) | 150 | 100 | –
CCN(Cc1ccccc1)C(=O)C1CCN(S(=O)(=O)c2ccc(OC)c(OC)c2)CC1 | > 10000 | 57 | –
CCN(Cc1ccccc1)C(=O)C1CCN(S(=O)(=O)c2ccc3c(c2)OCCO3)CC1 | – | – | fold change (FC) [3]: 2.3
CCN(Cc1ccc(C(F)(F)F)cc1)C(=O)C1CCN(S(=O)(=O)c2ccc3cn[nH]c3c2)CC1 | – | – | EC50 ([1]; cho): Not Active
O=C(C1CCN(S(=O)(=O)c2ccc3[nH]ncc3c2)CC1)N(Cc1ccccc1C(F)(F)F)CC1CC1 | 120 | 102 | CLint scaled [4]: > 500 mL/min/kg
CCN(Cc1ccccc1)C(=O)C1CCN(S(=O)(=O)c2ccccn2)CC1 | > 10000 | – | –
O=C(C1CCN(S(=O)(=O)c2ccc3[nH]ncc3c2)CC1)N(CCO)Cc1ccccc1C(F)(F)F | > 10000 | 60 | –
CCN(Cc1cccc(F)c1)C(=O)C1CCN(S(=O)(=O)c2ccc3cn[nH]c3c2)CC1 | 1500 | 89 | –
CCN(Cc1ccccc1)C(=O)C1CCN(S(=O)(=O)c2ccncc2)CC1 | > 10000 | – | –
CCN(Cc1ccccc1C(F)(F)F)C(=O)C1CCN(S(=O)(=O)c2ccc3cn[nH]c3c2)CC1 | 480 | 92 | fold change (FC) [3]: 7
CCN(C(=O)C1CCN(S(=O)(=O)c2ccc3c(c2)CCO3)CC1)[C@H](C)c1ccccc1 | 1110 | 88 | –
CCN(Cc1cccc(C)c1)C(=O)C1CCN(S(=O)(=O)c2ccc3cn[nH]c3c2)CC1 | 870 | 78 | –
CCN(C(=O)C1CCN(S(=O)(=O)c2ccc3c(c2)CCC3)CC1)[C@H](C)c1ccccc1 | 730 | 97 | –
CCN(Cc1cccc(C(F)(F)F)c1)C(=O)C1CCN(S(=O)(=O)c2ccc3cn[nH]c3c2)CC1 | 5600 | 59 | –
CCN(Cc1ccccc1)C(=O)C1CCN(S(=O)(=O)c2cccc3nsnc23)CC1 | > 10000 | – | –
CCN(C(=O)C1CCN(S(=O)(=O)c2ccc3[nH]ncc3c2)CC1)[C@H](C)c1ccccc1 | 740 | 86 | fold change (FC) [3]: 12
CCN(Cc1ccc(F)cc1)C(=O)C1CCN(S(=O)(=O)c2ccc3cn[nH]c3c2)CC1 | > 10000 | 55 | –
CC(C)(C)CN(Cc1ccccc1C(F)(F)F)C(=O)C1CCN(S(=O)(=O)c2ccc3[nH]ncc3c2)CC1 | 120 | 104 | CLint scaled [4]: > 500 mL/min/kg
